Assay results from publication PMC4659844 (Clinical Drug Investigation, 2015).
Read-outs that look alike come from different tables or passages of the source.

Tests used:
[1] = cited from earlier work
cytochrome P450 (CYP) = settings: background statement, no reference given; cited from earlier work
QTc = settings: cited from earlier work
[2] = system: healthy Japanese subjects; assay: Safety and tolerability; format: in vivo, human
Summary of the method: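 Double-blind, placebo-controlled single 30-min IV infusion (300 ml, in 5 % dextrose with sterile water) of test compound or placebo. Groups: 500 mg, 5 active/1 placebo; 1000 mg, 10 active/2 placebo. Safety was assessed by physical examination, chemistry, hematology, urinalysis, heart rate, blood pressure, respiratory rate, oral temperature, and monitoring of concomitant medications and adverse events, queried on all study days with non-leading questions.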

[3] = format: in vivo, human; settings: for percentage of total exposure (AUC0–∞) after 7 days / percentage of total exposure (AUC0–∞) after 14 days: based on mean partial AUCs
[4] = 500 mg and 1000 mg single IV infusion, range of the two dose means
[5] = 500 mg single IV infusion, healthy Japanese subjects, range of subjects, n = 5
[6] = 1000 mg single IV infusion, healthy Japanese subjects, range of subjects, n = 10

For CN[C@H]1C(=O)N[C@@H]2Cc3ccc(cc3)Oc3cc4cc(c3O[C@@H]3O[C@H](C(=O)O)[C@@H](O)[C@H](O)[C@H]3NC(=O)CCCCCCCCC(C)C)Oc3ccc(cc3Cl)[C@@H](O)[C@@H]3NC(=O)[C@H](NC(=O)[C@@H]4NC(=O)[C@@H](NC2=O)c2cc(cc(O)c2Cl)Oc2cc1ccc2O)c1ccc(O)c(c1)-c1c(O[C@H]2O[C@H](CO)[C@@H](O)[C@H](O)[C@@H]2O)cc(O)cc1[C@@H](C(=O)NCCCN(C)C)NC3=O [Dalbavancin], the “terminal half-life (t1/2)” value [1] is listed as 2 weeks, the “terminal t1/2” value ([1]; studies with follow-up periods as long as 70 days) is listed as at most 372 h and the CYP oxidative metabolism (cytochrome P450 (CYP)) is listed as “does not undergo cytochrome P450 (CYP) oxidative metabolism”. The “substrate, inhibitor or inducer of CYP isozymes” value (cytochrome P450 (CYP)) was “is not a substrate, inhibitor or inducer of any known CYP-isozyme”, the QTc prolongation (QTc) was “no evidence of QTc prolongation” and the tolerability ([2]; 500 mg and 1000 mg as single 30-min infusions, healthy Japanese subjects) was “well tolerated”. For the same molecule, the “serious adverse events, deaths, discontinuations due to a TEAE” value ([2]; 500 mg and 1000 mg single IV infusion, healthy Japanese subjects) was “no serious adverse event occurred”, the “investigator-assessed relation of dizziness to study medication” value ([2]; 500 mg dose group) was “unlikely to be related” and the “investigator-assessed relation of dyspepsia to study medication” value ([2]; 500 mg dose group) was “not related”. The “investigator-assessed relation of rash and diarrhea to study medication” value ([2]; 1000 mg dose group) was “possibly related”, the “subjects with at least one TEAE, percentage” value ([2]; Dalbavancin 500 mg single IV infusion, N = 5) was 40% and the “subjects with at least one TEAE, percentage” value ([2]; Dalbavancin 1000 mg single IV infusion, N = 10) was 30%. The “clinical laboratory values (chemistry, hematology, urinalysis)” value ([2]; any dose group, change from baseline) was “No clinically relevant, abnormal laboratory values were reported”, the “intensity of TEAEs” value ([2]; subjects receiving dalbavancin in both dose groups (500 mg, 1000 mg)) was “mild intensity” and the “mean CL across two dose concentrations” value [3, 4] was 40.5 to 42.2 mL/h. The “mean Vd across two dose concentrations” value [3, 4] was 11,301 to 12,182 ml, the “percentage of total exposure (AUC0–∞) after 7 days” value ([3]; 500 mg single IV infusion) was “approximately 47%” and the “percentage of total exposure (AUC0–∞) after 14 days” value ([3]; 500 mg single IV infusion) was about 70%. The “mean AUC%extrap (percentage of AUC0–∞ obtained by extrapolation)” value ([3]; 500 mg single IV infusion, healthy Japanese subjects) was 9.83%, the “Vd, range” value [3, 5] was 11,412–14,205 ml and the “terminal phase t1/2, range” value [3, 5] was 182 to 240 h. The “percentage of total exposure (AUC0–∞) after 7 days” value ([3]; 1000 mg single IV infusion) was “approximately 49%”, the “percentage of total exposure (AUC0–∞) after 14 days” value ([3]; 1000 mg single IV infusion) was about 73% and the “mean AUC%extrap (percentage of AUC0–∞ obtained by extrapolation)” value ([3]; 1000 mg single IV infusion, healthy Japanese subjects) was 8.34%. The “CL, range” value [3, 6] was 34.8 to 45.8 mL/h, the “Vd, range” value [3, 6] was 8999–13,691 ml and the “terminal phase t1/2, range” value [3, 6] was 162 to 220 h.
